According to PubChem BioAssay AID624466 (The Scripps Research Institute Molecular Screening Center, 2012):
The campaign covered roughly 360,000 compounds. About 5,400 (1.5%) were called active. The sample as a whole holds a higher share of actives than the screen did. A number with no mark means an inactive call.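 How the source made its calls: active means inhibition above a per-plate cutoff, the mean inhibition of test compounds on that plate plus 3 SD (cut at about 49% in these data); inactive means the rest.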

What follows are compounds tested against Trace amine-associated receptor 1 (Homo sapiens) (UniProt Q96RJ0) (assay: human TAAR1 antagonists, primary screen, Fluo-8 calcium fluorescence, CHO RD-HGA16 cells (AID 624466;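 further: 0% = DMSO plus EC80 beta-PEA response and 100% = DMSO alone without agonist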)). Conditions: CHO RD-HGA16 TAAR1, Fluo-8 calcium fluorescence, antagonist; at 3 µM; active compounds read high.
Chain of Trace amine-associated receptor 1 (Homo sapiens) (Q96RJ0 whole entry, looked up, the tested form may be a part): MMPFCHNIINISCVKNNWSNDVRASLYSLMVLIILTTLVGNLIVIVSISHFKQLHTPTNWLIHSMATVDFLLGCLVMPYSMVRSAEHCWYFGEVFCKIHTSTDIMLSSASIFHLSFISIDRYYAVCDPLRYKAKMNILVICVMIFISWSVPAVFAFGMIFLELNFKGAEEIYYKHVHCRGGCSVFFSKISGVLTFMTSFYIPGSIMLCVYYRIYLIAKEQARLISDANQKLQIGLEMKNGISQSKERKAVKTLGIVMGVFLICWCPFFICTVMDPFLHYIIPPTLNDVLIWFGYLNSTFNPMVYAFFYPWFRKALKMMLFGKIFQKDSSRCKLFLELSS
How it was run: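 Test system – hTAAR1-expressing CHO RD-HGA16 cells, Gα16-coupled · Also added – β-PEA at EC80 concentration, post-compound challenge · Compound – 3 µM, single point · Incubation – dye loading 75 min at 37 °C, then 30 min room temperature · Measured by – Fluo-8 intracellular calcium dye fluorescence, real-time kinetic reads · Benchmarks – vehicle and agonist controls · Replicates – singlicate, one well per test compound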

Structure (SMILES) | inhibition
CSCCC(NC(=O)COc1ccccc1)C(=O)OCCOc1ccc(F)cc1 (centres undefined) | 37.1%
O=C(c1ccc(Cl)c(S(=O)(=O)N2CCCCC2)c1)N1CCCCCC1 | -4.7%
c1ccc(Cn2nnc3c(NCC4CC4)ncnc32)cc1 | -5.34%
CCN(CC)C(=O)CCC(=O)Nc1ccc(C(=O)OC)cc1 | -5.5%
C=CCC[C@H](CCCCC)OC(=O)/C=C/[C@H](O)[C@@H](O)C[C@@H](O)CC=C | -19.3%
S=C(NCCCc1cnc[nH]1)NCCCN(Cc1ccc(Cl)c(Cl)c1)c1ccc(Br)cn1 | 51.9% (active)
O=S1(=O)CC(N2CCN(Cc3ccccc3F)CC2)CN1Cc1cn(Cc2cccc(C(F)(F)F)c2)nn1 (centres undefined) | -13%
CCCCC(=O)NNC(=S)NC(=O)C(c1ccccc1)c1ccccc1 | 106% (active)
COc1cccc(CNC(=O)[C@H]2CCCN2C(=O)[C@H]2CCCN2C(=O)C2CCCCC2)c1 | -16.5%
COc1cccc(NC(=O)Nc2ccc(F)cc2)c1 | 14.5%
O=C(NNC(=S)Nc1ccc(Br)cc1Cl)c1ccco1 | -2.77%
COc1ccc2sc(-c3ccc(S(C)(=O)=O)cc3)c(C#Cc3cncn3C)c2c1 | 47.9%
O=C(COC(=O)COc1ccccc1F)Nc1cccc(S(=O)(=O)N2CCCCC2)c1 | -6.77%
CN1CCN(C(=O)c2ccc(NS(=O)(=O)c3ccccc3)cc2)CC1 | -8.92%
CN[C@H]1C[C@H]2c3cc(Oc4ccccc4C)ccc3CCN2C(=O)[C@H]1[C@H](C)O | 0.22%
O=C(C(=O)N1CCC(c2ccccc2)CC1)c1ccccc1 | -1.49%
O=C(COC(=O)C1CCCCC1)Nc1ccc([N+](=O)[O-])cc1 | 35.5%
COc1ccc(CNC(=O)COC(=O)c2c(C)nn(-c3ccccc3)c2C)cc1OC | -1.94%
O=C(NCCCn1ccnc1)c1cc2c(s1)CCCC2 | -26.6%
O=c1[nH]c(CSc2ncc(-c3ccc(F)cc3)n2Cc2ccco2)nc2ccccc12 | 67.8% (active)
O=C1Nc2ccccc2C1=NN=Cc1ccco1 | -11.4%

Structure (SMILES) | inhibition
CCOC(=O)N1CCN(C(=O)C[C@@H]2C[C@@]3(C(=O)OC)CCCCC=C3N(CCC3=CCCCC3)C2=O)CC1 | 16.7%
NC(=O)c1oc2ccccc2c1NC(=O)Cc1ccccc1 | 7.4%
COc1ccc(OC)c2[nH]c(=O)c(CCNC(=O)C(C)(C)C)cc12 | -17%
COC(=O)c1ccc2nc(-c3cccc(Br)c3)c(Cc3ccc(OC)cc3C)n2c1 | -4.86%
CC(=O)N1CCCc2cc(S(=O)(=O)N3CCCC(C(=O)N4CCN(c5cccc(Cl)c5)CC4)C3)ccc21 (centres undefined) | 83.6% (active)
CCOC(=O)[C@]12CCCC=C1N(Cc1ccc3c(c1)OCO3)C(=O)[C@H](CC(=O)N1CCN(C(=O)c3ccco3)CC1)C2 | -4.35%
Cc1cccc(S(=O)(=O)CC(=O)Nc2nc(-c3ccccc3)cs2)c1 | 53.8% (active)
Cc1ccn2c(=O)c(C(=O)NCCC3=CCCCC3)c(O)nc2c1 | 64.5% (active)
Cc1cc(Cl)ccc1OCCCC(=O)NCc1ccncc1 | 3.15%
OC(c1ccccc1)(c1ccccc1)C1CCN(CCCOc2ccc(-c3ccsc3)cc2)CC1 | 51.2% (active)
CCCc1ccc(OCC(=O)NNC(=S)NC(=O)c2ccco2)cc1 | 74.2% (active)
O=C(O)CC/C(=C\c1cc2c(cc1Br)OCO2)c1nc2ccccc2s1 | -13.4%
Cc1cccn2cc(-c3cccc(S(=O)(=O)N4CCCCC4)c3)nc12 | -29.1%
CC1=NNC(=O)C1CCC(=O)N/N=C\c1ccc(Cl)c(Cl)c1 (centres undefined) | -10.3%
Cc1ccc(Cn2cc(CN3CC(N4CCN(C)CC4)CS3(=O)=O)nn2)cc1 (centres undefined) | -10.1%
Cc1[nH]nc2c1C(c1ccc(Br)cc1)NC2=O (centres undefined) | -19.4%
COc1cc(/C=C2/C(=O)ON=C2C)ccc1OCc1ccccc1F | 51.4% (active)
O=C(/C=C(O)/C=C/c1ccc(O)cc1)/C=C/c1ccc(O)cc1 | 68.2% (active)
O=S1(=O)CC(N2CCN(CCO)CC2)CN1Cc1cn(Cc2cccc(Cl)c2)nn1 (centres undefined) | -8.99%
O=C(O)CC/C(=N\NC(=O)c1ccc(F)cc1)c1ccc(Br)cc1 | 3.38%
CCOc1ccc(C(=O)NC(=S)Nc2ccc(NC(=O)C(C)C)cc2)cc1[N+](=O)[O-] | 38.4%

Structure (SMILES) | inhibition
CC(C)(C)c1ccc(SCCc2ccncc2)cc1 | 49.2% (active)
CN(C)C1CN(Cc2cn(Cc3ccccc3)nn2)S(=O)(=O)C1 (centres undefined) | -30.8%
Cc1ccc2cc(C)c(N3CCC(C)CC3)nc2c1 | -22.1%
OC(CCl)CCl | -9.09%
COc1ccccc1-c1ccc([C@@H]2C[C@H]3[C@H](CON3C)CN2S(=O)(=O)c2cc(Cl)cc(Cl)c2)cc1 | -24.5%
O=C(NN=Cc1ccccc1O)NN=Cc1ccccc1O | 53.9% (active)
C=CCn1c(SCC(=O)CC(=O)OCC)nc2cc(C(=O)N3CCC(C(N)=O)CC3)ccc2c1=O | -12.6%
CCCCCCCCN1C(=O)[C@H](CC(=O)NCc2cccc3ccccc23)C[C@@]2(C(=O)OC)CCCCC=C12 | 2.1%
CC1(C(=O)Nc2cccnc2)Cc2c(-c3ccccc3)ccnc2O1 (centres undefined) | -9.98%
O=C(COC(=O)c1ccc(O)cc1O)NC(=O)c1ccccc1 | -0.49%
COc1cccc(CCNC(=O)COc2cccc3c2OC(C)(C)C3)c1 | 3.3%
O=C(C(=O)N1CCC(CNS(=O)(=O)Cc2ccccc2)CC1)c1cc2ccccc2o1 | -11.1%
c1ccc(C2CNCc3c2ccc2ccccc32)cc1 (centres undefined) | 81.3% (active)
O=C(Cn1c(N2CCN(C/C=C/c3ccccc3)CC2)nc2ccccc21)c1ccccc1 | 10.7%
CCOC(=O)[C@]12CCCC=C1N(CCC1=CCCCC1)C(=O)[C@H](CC(=O)N1CCCCC1)C2 | -49.4%
COC(=O)c1cc2c(c3c4cc(F)ccc4n(S(=O)(=O)c4ccccc4)c13)C(=O)N(Cc1ccccc1OC)C2 | -0.96%
CC(=O)c1ccc(N2CCN(C(=O)c3ccc4nc[nH]c4c3)CC2)cc1 | -29.8%
COC(=O)Nc1nc2ccc(C(=O)C3CC3)cc2[nH]1 | -3.23%
CCCCn1nnnc1C(c1ccccc1)N1CCN(c2ccccc2OC)CC1 (centres undefined) | 12.1%
COc1ccc(-c2cc3nc(C)c(CCC(=O)NC(C)CCc4ccco4)c(C)n3n2)c(OC)c1 (centres undefined) | 8.4%
COc1ccccc1NC(=O)COC(=O)c1ccccc1SCC(=O)N1CCCC1 | -8.15%

Structure (SMILES) | inhibition
Cc1ccc(C)c(S(=O)(=O)n2cnc3ccccc32)c1 | -29.5%
COc1cccc(Cn2cc(/C=N/NC(=O)c3cc(O)cc(O)c3)c3ccccc32)c1 | -11.8%
NC(=O)c1oc2ccccc2c1NC(=O)CS(=O)(=O)c1ccccc1 | -13.1%
COC(=O)[C@@]12C[C@@H](CC(=O)NCCCCc3ccccc3)C(=O)N(Cc3ccccc3)C1=CCC(C)(C)C2 | 1.67%
O=C(COC(=O)CCc1nc2ccccc2c(=O)[nH]1)Nc1ccc(N2CCOCC2)cc1 | 0.61%
COc1ccc(CN(C)C(=O)Cc2ccsc2)c(OC)c1OC | -26.8%
Cc1ccc(C(=O)N/C(=C\c2cn(S(=O)(=O)N(C)C)c3ccccc23)C(=O)N2CCCC2)cc1 | 39.7%
CCN(CC(=O)Nc1ccc2c(c1)OCO2)S(=O)(=O)c1ccccc1 | 7.44%
CC(C)CNc1cccc2c1S(=O)(=O)N[C@H](CC(C)C)CO2 | -8.78%
O=C(CCN1CCN(c2ccccc2)CC1)NNC(=S)Nc1ccccc1 | -13.7%
Cc1ccc(-n2c(C)cc(/C=N\NC(=O)CC(=O)NC(C)C)c2C)cc1 | 97.7% (active)
CN(C(=O)COC(=O)CCCc1c[nH]c2ccccc12)c1c(N)n(Cc2ccccc2)c(=O)[nH]c1=O | 2.09%
c1ccc2c(CCN3CCNC[C@H]3Cc3cccc4ccccc34)cccc2c1 | 23.8%
CC1CN(S(=O)(=O)c2ccc(C(=O)Nc3sccc3C(N)=O)cc2)CC(C)O1 (centres undefined) | 9.54%
CC1(C(=O)NCc2ccccc2)CN(S(C)(=O)=O)CC(=O)N1CC(F)(F)F (centres undefined) | -8.96%
CSc1ccccc1C(=O)OCC(=O)N1CCN(C(C)=O)CC1 | -1.96%
CCOc1cc(N2CCOCC2)c(OCC)cc1NC(=O)C1=NN(c2cccc(C)c2)C(=O)CC1 | 44.9%
CC(NC(=O)c1ccccc1SCC(=O)N1CCCC1)c1ccccc1 (centres undefined) | -4.95%
COC(=O)C1=C(C)N(Cc2cccc(C(F)(F)F)c2)C(=NCc2cccc(C(F)(F)F)c2)NC1c1ccccc1C(F)(F)F (centres undefined) | -30.9%
O=C1NC[C@H](CCCCN2C[C@H](Cc3ccc(O)cc3)N(CC3CCCCC3)C(=O)C2=O)N(CCc2ccccc2)C1=O | 7.35%
COc1ccc(N(CC(=O)N/N=C/c2cccs2)S(=O)(=O)c2ccc(OC)c(OC)c2)cc1 | 69.2% (active)
